ChEMBL document CHEMBL2384953, “Design and synthesis of L- and D-phenylalanine derived rhodanines with novel C5-arylidenes as inhibitors of HCV NS5B polymerase” (Bioorg Med Chem, 2013)

Key:
Hepatitis C virus [1] = assay: Inhibition of HCV genotype 1b recombinant NS5B Cdelta21 polymerase assessed as inhibition of radioactive UMP incorporation into nascent RNA using […] template-primer after 1hr by liquid scintillation counting analysis; parameters: species or system Hepatitis C virus subtype 1b
In short: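 Recombinant HCV NS5BCΔ21 (genotype 1b), homopolymeric poly rA/U12 template-primer. Read-out is radioactive UMP incorporated into nascent RNA. Dose-response at 8-10 compound concentrations, in duplicate, two independent experiments. IC50 interpolated from nonlinear regression fits; mean ± SD.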

[2] = target: RNA-directed RNA polymerase (Hepacivirus hominis, UniProt O39930, M414T); assay: Inhibition of HCV NS5B polymerase M414T mutant assessed as inhibition of radioactive UMP incorporation into nascent RNA using […] template-primer after 1hr by liquid scintillation counting analysis
RNA-directed RNA polymerase (Hepacivirus hominis, UniProt O39930, M414T), sequence (O39930 entry or part of it M414T): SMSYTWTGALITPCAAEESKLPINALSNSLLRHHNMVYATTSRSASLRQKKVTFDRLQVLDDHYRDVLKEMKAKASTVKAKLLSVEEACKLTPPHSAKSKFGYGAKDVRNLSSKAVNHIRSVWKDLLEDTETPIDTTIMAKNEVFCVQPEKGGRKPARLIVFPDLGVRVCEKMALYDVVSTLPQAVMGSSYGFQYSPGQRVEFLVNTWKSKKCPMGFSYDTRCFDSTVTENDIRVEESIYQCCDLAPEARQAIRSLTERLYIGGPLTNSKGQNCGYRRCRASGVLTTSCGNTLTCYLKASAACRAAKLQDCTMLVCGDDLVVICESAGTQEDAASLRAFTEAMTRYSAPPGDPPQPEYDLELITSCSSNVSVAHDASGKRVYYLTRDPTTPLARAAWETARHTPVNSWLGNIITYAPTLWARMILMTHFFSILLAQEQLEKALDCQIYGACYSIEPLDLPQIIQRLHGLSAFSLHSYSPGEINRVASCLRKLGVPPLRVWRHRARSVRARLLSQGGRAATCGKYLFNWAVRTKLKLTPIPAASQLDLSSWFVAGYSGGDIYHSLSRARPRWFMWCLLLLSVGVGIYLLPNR
In short: (§1)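 Mutant counterscreen with recombinant NS5BCΔ21 mutants: P495L (probe for TP-I site), M423T (TP-II), M414T (PP-I). Radioactive UMP incorporation into nascent RNA on poly rA/U12 template-primer, run as for wild-type. IC50 from dose-response curves by nonlinear regression; mean ± SD of at least two independent experiments in duplicate.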

Hepacivirus hominis [3] = assay: Selectivity ratio of IC50 for HCV NS5B polymerase M414T mutant to IC50 for wild type HCV NS5B polymerase
In short: (§2)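 Recombinant HCV NS5BCΔ21 (genotype 1b), wild type and the P495L, M423T and M414T mutants, each assayed for incorporation of radioactive UMP into nascent RNA on homopolymeric poly rA/U12 template-primer. IC50s came from nonlinear regression of dose-response curves (8-10 compound concentrations, duplicate, at least two independent experiments, mean ± SD). The ratio is mutant IC50 over wild-type IC50.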

[4] = target: RNA-directed RNA polymerase (Hepacivirus hominis, UniProt O39930, M423T); assay: Inhibition of HCV NS5B polymerase M423T mutant assessed as inhibition of radioactive UMP incorporation into nascent RNA using […] template-primer after 1hr by liquid scintillation counting analysis; in short: as §1
RNA-directed RNA polymerase (Hepacivirus hominis, UniProt O39930, M423T), sequence (O39930 entry or part of it M423T): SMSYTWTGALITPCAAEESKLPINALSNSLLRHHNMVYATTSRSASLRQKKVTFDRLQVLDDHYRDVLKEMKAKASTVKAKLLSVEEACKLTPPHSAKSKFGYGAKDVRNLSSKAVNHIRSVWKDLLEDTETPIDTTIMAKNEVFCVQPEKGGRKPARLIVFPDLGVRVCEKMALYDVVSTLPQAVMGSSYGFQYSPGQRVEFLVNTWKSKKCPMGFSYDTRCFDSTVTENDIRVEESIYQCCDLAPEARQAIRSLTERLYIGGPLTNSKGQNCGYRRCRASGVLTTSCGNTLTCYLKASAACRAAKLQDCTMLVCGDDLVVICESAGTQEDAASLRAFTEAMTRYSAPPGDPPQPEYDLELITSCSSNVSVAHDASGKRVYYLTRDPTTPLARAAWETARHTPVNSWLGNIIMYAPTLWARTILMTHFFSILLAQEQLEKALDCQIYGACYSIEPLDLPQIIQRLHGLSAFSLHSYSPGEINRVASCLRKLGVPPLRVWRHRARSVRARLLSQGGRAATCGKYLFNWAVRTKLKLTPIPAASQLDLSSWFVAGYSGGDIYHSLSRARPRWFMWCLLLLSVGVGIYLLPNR

[5] = target: RNA-directed RNA polymerase (Hepacivirus hominis, UniProt O39930, P495L); assay: Inhibition of HCV NS5B polymerase P495L mutant assessed as inhibition of radioactive UMP incorporation into nascent RNA using […] template-primer after 1hr by liquid scintillation counting analysis; in short: as §1
RNA-directed RNA polymerase (Hepacivirus hominis, UniProt O39930, P495L), sequence (O39930 entry or part of it P495L): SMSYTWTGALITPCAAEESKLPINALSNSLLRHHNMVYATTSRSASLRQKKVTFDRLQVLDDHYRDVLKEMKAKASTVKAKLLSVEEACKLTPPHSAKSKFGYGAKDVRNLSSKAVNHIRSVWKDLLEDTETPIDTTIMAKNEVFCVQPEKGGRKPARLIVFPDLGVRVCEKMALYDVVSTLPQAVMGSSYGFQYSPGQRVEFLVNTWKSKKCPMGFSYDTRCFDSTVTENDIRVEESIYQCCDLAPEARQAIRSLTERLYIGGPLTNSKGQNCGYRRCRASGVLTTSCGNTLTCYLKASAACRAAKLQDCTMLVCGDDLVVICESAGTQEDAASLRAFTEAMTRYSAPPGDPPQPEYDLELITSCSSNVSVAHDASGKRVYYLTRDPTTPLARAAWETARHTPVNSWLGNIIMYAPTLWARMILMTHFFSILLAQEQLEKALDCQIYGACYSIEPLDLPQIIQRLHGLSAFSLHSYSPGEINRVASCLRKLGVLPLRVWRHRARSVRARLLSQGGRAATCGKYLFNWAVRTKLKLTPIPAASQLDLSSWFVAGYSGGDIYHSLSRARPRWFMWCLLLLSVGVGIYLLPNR

Hepacivirus hominis [6] = assay: Selectivity ratio of IC50 for HCV NS5B polymerase M423T mutant to IC50 for wild type HCV NS5B polymerase; in short: as §2
Hepacivirus hominis [7] = assay: Selectivity ratio of IC50 for HCV NS5B polymerase P495L mutant to IC50 for wild type HCV NS5B polymerase; in short: as §2
[8] = Cytotoxicity against human hepatoma cells; format: cell-based
Hepatitis C virus [9] = assay: Antiviral activity against hepatitis C virus infected in human hepatoma cells assessed as inhibition of HCV replication at 100 uM; format: functional, Hepacivirus hominis

| SMILES | IC50 (Hepatitis C virus [1]) | further results |
| --- | --- | --- |
| O=C(c1ccccc1)c1cccc(/C=C2\SC(=S)N([C@@H](Cc3ccccc3)C(=O)O)C2=O)c1 | 11.1 µM | – |
| O=C(O)[C@H](Cc1ccccc1)N1C(=O)/C(=C/c2ccccc2Oc2ccccc2)SC1=S | 13.3 µM | – |
| O=C(O)[C@H](Cc1ccccc1)N1C(=O)/C(=C/c2ccc(Cl)cc2)SC1=S | 22.3 µM | – |
| O=C(O)[C@H](Cc1ccccc1)N1C(=O)/C(=C/c2cccc(Oc3ccc(F)cc3)c2)SC1=S | 12.5 µM | – |
| COc1ccc(Oc2cccc(/C=C3\SC(=S)N([C@@H](Cc4ccccc4)C(=O)O)C3=O)c2)cc1 | 8.3 µM | – |
| O=C(O)[C@H](Cc1ccccc1)N1C(=O)/C(=C/c2cccc(OCc3ccccc3)c2)SC1=S | 21.8 µM | – |
| O=C(O)[C@@H](Cc1ccccc1)N1C(=O)/C(=C/c2cccc(Oc3ccc(Cl)c(Cl)c3)c2)SC1=S | 5.4 µM | – |
| O=C(O)[C@H](Cc1ccccc1)N1C(=O)/C(=C/c2cccc(OC/C=C\c3ccccc3)c2)SC1=S | 6.4 µM | – |
| O=C(O)[C@H](Cc1ccccc1)N1C(=O)/C(=C/c2cccc(Oc3ccc(Cl)c(Cl)c3)c2)SC1=S | 2.6 µM | IC50 [2]: 47.8 µM; Ratio IC50 (Hepacivirus hominis [3]): 16; IC50 [4]: 3 µM; IC50 [5]: 2.8 µM; Ratio IC50 (Hepacivirus hominis [6]): < 1.5; Ratio IC50 (Hepacivirus hominis [7]): < 1.5 |
| O=C(O)[C@@H](Cc1ccccc1)N1C(=O)/C(=C/c2cccc(Oc3ccc(F)cc3)c2)SC1=S | 10.3 µM | – |
| O=C(O)[C@H](Cc1ccccc1)N1C(=O)/C(=C/c2cccc(Oc3cccc(F)c3)c2)SC1=S | 8.2 µM | – |
| O=C(O)[C@H](Cc1ccccc1)N1C(=O)/C(=C/c2ccc(F)c(F)c2)SC1=S | 16.3 µM | – |
| O=C(O)[C@H](Cc1ccccc1)N1C(=O)/C(=C/c2cccc(-c3ccccc3)c2)SC1=S | 16.6 µM | – |
| O=C(O)[C@H](Cc1ccccc1)N1C(=O)/C(=C/c2cccc(Cc3ccccc3)c2)SC1=S | 4.8 µM | Activity [8]: Non-toxic; inhibition at 100 µM (Hepatitis C virus [9]): 30% |
| O=C(O)[C@@H](Cc1ccccc1)N1C(=O)/C(=C/c2cccc(Oc3ccc(Cl)cc3)c2)SC1=S | 5.1 µM | – |
| O=C(O)[C@H](Cc1ccccc1)N1C(=O)/C(=C/c2cccc(Oc3ccccc3)c2)SC1=S | 6.7 µM | – |
| O=C(O)[C@H](Cc1ccccc1)N1C(=O)/C(=C/c2ccc(Cl)c(Cl)c2)SC1=S | 19.4 µM | – |
| O=C(O)[C@H](Cc1ccccc1)N1C(=O)/C(=C/c2ccc(F)cc2)SC1=S | 27.7 µM | – |
| O=C(O)[C@@H](Cc1ccccc1)N1C(=O)/C(=C/c2cccc(Oc3ccccc3)c2)SC1=S | 19.3 µM | – |
| O=C(O)[C@H](Cc1ccccc1)N1C(=O)/C(=C/c2cc(F)cc(F)c2)SC1=S | 26 µM | – |
| N#Cc1cccc(/C=C2\SC(=S)N([C@@H](Cc3ccccc3)C(=O)O)C2=O)c1 | 30.7 µM | – |
| O=C(O)[C@H](Cc1ccccc1)N1C(=O)/C(=C/c2cccc(Cl)c2)SC1=S | 26.6 µM | – |
| O=C(O)[C@H](Cc1ccccc1)N1C(=O)/C(=C/c2cccc(Oc3cccc(Cl)c3)c2)SC1=S | 4.1 µM | – |
| O=C(O)[C@H](Cc1ccccc1)N1C(=O)/C(=C/c2ccc(Br)cc2)SC1=S | 11.7 µM | – |
| O=C(O)[C@H](Cc1ccccc1)N1C(=O)/C(=C/c2cccc(Br)c2)SC1=S | 7.4 µM | – |
| O=C(O)[C@H](Cc1ccccc1)N1C(=O)/C(=C/c2cccc(Oc3ccc(Cl)cc3)c2)SC1=S | 3.4 µM | IC50 [2]: 55.7 µM; Ratio IC50 (Hepacivirus hominis [3]): 16; IC50 [4]: 4.2 µM; IC50 [5]: 3.6 µM; Ratio IC50 (Hepacivirus hominis [6]): < 1.5; Ratio IC50 (Hepacivirus hominis [7]): < 1.5 |
| O=C(O)[C@H](Cc1ccccc1)N1C(=O)/C(=C/c2ccc(Oc3ccccc3)cc2)SC1=S | 50.7 µM | – |
| O=C(O)[C@@H](Cc1ccccc1)N1C(=O)/C(=C/c2cccc(Oc3cccc(Cl)c3)c2)SC1=S | 4.1 µM | – |
